# According to paper PMC8963331 (Toxicological Sciences, 2022):
# Where two headings read alike, the source gives them in different places. Marks after values point to notes of the source that are not given here.
# Assays:
# humans = settings: QD, ref Sandborn et al., 2020, cited from earlier work
# [1] = Human plasma protein binding; format: in vitro ADME
# [2] = Dog 4-, 13-, 39-week repeat-dose general toxicity studies; format: in vivo; settings: both, beagle, dog, in vivo, oral
# beagle dogs = assay: as above; format: in vivo
# [3] = system: Crl:CD Sprague Dawley (SD) rats; assay: Rat 4-, 13-, 26-week repeat-dose general toxicity studies; format: in vivo
# How it was run: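 Crl:CD Sprague Dawley rats, 7–8 weeks old at start, dosed daily by oral gavage (10 ml/kg) at 0 (vehicle), 30, 100 or 1000 mg/kg/day for 4, 13 or 26 weeks. n = 10/sex/group, plus 4-week dose-free recovery (n = 5/sex). Rats fasted overnight. Hematology, coagulation and clinical chemistry sampled at baseline, end of dosing and end of recovery. Sexes pooled; treated groups compared with vehicle; variance homogeneity by […] Levene test.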
# [4] = dog, 39-week study, 100 mg/kg/day
# [5] = dog, 39-week study, 100 mg/kg/day, reversible
# [6] = dog, 39-week study, 30 and 100 mg/kg/day
# [7] = rat, 4 weeks, 1000 mg/kg/day, reversible
# [8] = rat, 13 weeks, 1000 mg/kg/day, reversible
# [9] = rat, 26 weeks, 1000 mg/kg/day, reversible
compound,measurement,setting,value
"Cc1cc(Nc2cc3ncccc3c(N[C@@H]3C[C@H]4CC[C@@H](C3)N4CCC#N)n2)n[nH]1 [izencitinib, Izencitinib]",dose up to which well tolerated,"humans; phase 1b, ulcerative colitis patients",270 mg
same,dose up to which well tolerated,humans; phase 1 single ascending dose,1000 mg
same,fraction unbound,[1],0.146
same,NOAEL at 39 weeks,[2],30 mg/kg/day
same,"effects on ophthalmology, electrocardiography, food consumption, urinalysis",beagle dogs; all dog studies,No effects
same,tolerability,"beagle dogs; dog 4-week study, 300 mg/kg/day, after 12–13 days",not tolerated
same,early euthanasia,"beagle dogs; dog 4-week study, 300/100 mg/kg/day, days 18 and 19",3 dogs
same,early euthanasia,"beagle dogs; dog 39-week study, 100 mg/kg/day, at 25–26 weeks, skin observations",2 dogs
same,organ weights and microscopic findings in male reproductive tissues,"beagle dogs; dog repeat-dose studies, up to highest tested doses",no microscopic findings
same,effects on lipid levels,"beagle dogs; dog repeat-dose toxicity studies, any dose",no effects
same,dose with decreased hematopoietic and lymphoid cellularity (microscopic),"beagle dogs; dog, 4- and 13-week studies",≥ 100 mg/kg/day
same,"red blood cell parameters, change","beagle dogs; dog, 4- and 13-week studies, 100 mg/kg/day, reversible",0.82–0.85 ×
same,changes in reticulocyte levels,"beagle dogs; dog, 4- and 13-week studies, any dose",No changes
same,no observed adverse effect level,"beagle dogs; dog, 4 weeks",30^c mg/kg/day
same,effects on white blood cell parameters,"beagle dogs; dog, 4 weeks, end of dosing phase",No significant effects
same,"fibrinogen levels, change","beagle dogs; dog, 13- and 39-week studies, 100 mg/kg/day",1.3–1.4 ×
same,"effects on white blood cell, lymphocyte, or neutrophil counts","beagle dogs; dog, 13 weeks",No izencitinib-related effects
same,no observed adverse effect level,"beagle dogs; dog, 13 weeks",30^c mg/kg/day
same,"platelets, change","beagle dogs; dog, 13 weeks, 100 mg/kg/day, reversible",1.5 ×
same,dose with decreased hematopoietic and lymphoid cellularity (microscopic),"beagle dogs; dog, 39-week study",≥ 30 mg/kg/day
same,"red blood cell parameters, change",beagle dogs; [4],0.76–0.79 ×
same,tolerability,beagle dogs; [4],not tolerated
same,"hemoglobin levels, change","beagle dogs; dog, 39-week study, 100 mg/kg/day, after recovery",0.87 ×
same,"white blood cell counts, change","beagle dogs; dog, 39-week study, 100 mg/kg/day, recovery animals",1.3 ×
same,"helper T cells (immunophenotyping), change",beagle dogs; [5],0.71 ×
same,"lymphocyte counts, change",beagle dogs; [5],0.70 ×
same,"total T cells (immunophenotyping), change",beagle dogs; [5],0.71 ×
same,"total lymphocytes (immunophenotyping), change",beagle dogs; [5],0.70 ×
same,"B cells (immunophenotyping), change","beagle dogs; dog, 39-week study, 100 mg/kg/day, without reversibility in 4-week recovery",0.59 ×
same,"neutrophils, change",beagle dogs; [6],1.3–1.5 ×
same,"platelets, change",beagle dogs; [6],1.3–2.2 ×
same,"hematocrit, change","beagle dogs; dog, 39-week study, 30 and 100 mg/kg/day, after recovery",0.90–0.92 ×
same,"reticulocytes, change","beagle dogs; dog, 39-week study, 30 and 100 mg/kg/day, reversible",0.45–0.51 ×
same,"red blood cell parameters, change","beagle dogs; dog, 39 weeks, 30 mg/kg/day",0.90–0.91 ×
same,"white blood cell counts, change","beagle dogs; dog, 39 weeks, 30 mg/kg/day, end of dosing phase",1.2 ×
same,effects on prothrombin time or activated partial thromboplastin time,"beagle dogs; dog, any dose, 3 studies",No effects
same,microscopic findings in GI tissues,"beagle dogs; dog, up to 100 mg/kg/day, all 3 studies",no adverse microscopic findings
same,organ weights and microscopic findings in male reproductive tissues,"[3]; rat repeat-dose studies, up to highest tested doses",no microscopic findings
same,effects on lipid levels,"[3]; rat repeat-dose toxicity studies, any dose",no effects
same,"spleen weight, change","[3]; rat, 100 mg/kg/day",0.87 ×
same,"spleen weight, change","[3]; rat, 1000 mg/kg/day",0.78–0.86 ×
same,no observed adverse effect level,"[3]; rat, 4 weeks",1000^c mg/kg/day
same,"platelet counts, change","[3]; rat, 4 weeks, 100 mg/kg/day, reversible",1.1 ×
same,"lymphocyte counts, change",[3]; [7],0.64 ×
same,"platelet counts, change",[3]; [7],1.2 ×
same,"white blood cell counts, change",[3]; [7],0.66 ×
same,changes in red blood cell parameters,"[3]; rat, 4 weeks, any dose",No changes
same,no observed adverse effect level,"[3]; rat, 13 weeks",1000^c mg/kg/day
same,"lymphocyte counts, change","[3]; rat, 13 weeks, 100 mg/kg/day, reversible",0.78 ×
same,"hemoglobin levels, change","[3]; rat, 13 weeks, 1000 mg/kg/day, end of dosing",0.97 ×
same,"hemoglobin levels, change","[3]; rat, 13 weeks, 1000 mg/kg/day, end of recovery period",0.95 ×
same,"lymphocyte counts, change",[3]; [8],0.64 ×
same,"platelet counts, change",[3]; [8],1.2 ×
same,"red blood cell counts, change",[3]; [8],0.96 ×
same,"white blood cell counts, change",[3]; [8],0.74 ×
same,"platelet counts, change","[3]; rat, 26 weeks, 1000 mg/kg/day",1.1 ×
same,"white blood cell counts, change","[3]; rat, 26 weeks, 1000 mg/kg/day",0.68 ×
same,"incidence of minimally decreased lymphoid cellularity, females",[3]; [9],1 of 10
same,"incidence of minimally decreased lymphoid cellularity, males",[3]; [9],4 of 10
same,"hemoglobin levels, change","[3]; rat, 26 weeks, all dose levels",0.95 ×
same,"effects on food consumption, ophthalmic evaluations, clinical chemistry, urinalysis","[3]; rat, all repeat-dose studies",no effects
same,changes in reticulocyte levels,"[3]; rat, any dose, 3 studies",No changes
